Experimental data gathered from unrelated publications.
Protocols differ between the studies behind these lines.
Target: Interleukin-1 receptor-associated kinase 4 (IRAK4, Homo sapiens, UniProt Q9NWZ3)

| Structure (SMILES) | test | conditions | quantity | result |
| --- | --- | --- | --- | --- |
| CO[C@@H](C)c1c(Nc2ccc([C@H](N(C)C(=O)C3CCS(=O)(=O)CC3)C(F)(F)F)cc2)cnc2cc(Cl)nn12 | cell-free assay, competition with immobilised ligand | 1 µM | remaining binding | 88% |
| COc1cc(Nc2cnc(C#N)c(O[C@H](C)CN(C)C)n2)ncc1-c1cnn(C)c1 | enzyme activity, inhibitor, radiometric | 10 µM | remaining activity | 25% |
| N#Cc1ccc(Nc2ccc3[nH]c(=O)[nH]c3c2)c(Cl)c1 | cell-free assay, competition with immobilised ligand | 1 µM | remaining binding | 100% |
| CNC(=O)c1cc(Oc2ccc(NC(=O)Nc3ccc(Cl)c(C(F)(F)F)c3)cc2)ccn1 | cell-free assay | 0.5 µM | remaining signal | 99.6% |
| CC(C)(C)c1nc2c(s1)c1nc(N)ncc1c1ccc(NS(=O)(=O)c3c(F)cccc3F)c(F)c12 | enzyme activity, inhibitor, radiometric | 1 µM | remaining activity | 90% |
| CS(=O)(=O)Nc1cccc(-c2csc(NC(=O)CSc3nc4nccnc4c(=O)n3CCc3ccccc3)n2)c1 | enzyme activity, inhibitor | 10 µM | inhibition | 7% |
| C=CC(=O)Nc1cc(Nc2nccc(Nc3cc(Cl)c(F)cc3C(C)(C)O)n2)c(OC)cc1N1CC[C@@H](N(C)C)C1 | enzyme activity, inhibitor | 1 µM | inhibition | 24% |
| FC(F)(F)Oc1cccc(-c2cnc3ccc(-c4ccncc4)nn23)c1 | enzyme activity, inhibitor, radiometric | 5 µM | activity vs control | 10% |
| CCN(CC)CCNC(=O)c1c(C)[nH]c(/C=C2\C(=O)Nc3ccc(F)cc32)c1C | enzyme activity, inhibitor | 0.3 µM | inhibition | 28% |
| Cc1ccc(C(=O)Nc2ccc(CN3CCN(C)CC3)c(C(F)(F)F)c2)cc1C#Cc1cnc2cccnn12 | enzyme activity, inhibitor | 23.5 nM | remaining activity | 91% |
| Oc1cccc(-c2nc(N3CCOCC3)c3oc4ncccc4c3n2)c1 | cell-free assay | 0.5 µM | remaining signal | 104% |
| Cn1c(=O)n(-c2ccc(C(C)(C)C#N)cc2)c2c3cc(-c4cnc5ccccc5c4)ccc3ncc21 | enzyme activity, inhibitor | 10 µM | remaining activity | 78% |
| CCCS(=O)(=O)Nc1ccc(F)c(C(=O)c2c[nH]c3ncc(-c4ccc(Cl)cc4)cc23)c1F | enzyme activity, inhibitor | 1 µM | inhibition | < 10% |
| COc1cc2ncnc(Nc3ccc(Oc4ccccc4)c(C)c3C)c2cc1OC | enzyme activity, inhibitor | 1 µM | inhibition | -4% |
| CSc1nc(C)c(-c2ccnc(Nc3ccc(N4CCOCC4)cc3)c2)[nH]1 | enzyme activity, inhibitor | 10 µM | inhibition | 45.8% |
| O=C1NC(=O)c2cc(Nc3ccc(F)cc3)c(Nc3ccc(F)cc3)cc21 | cell-free assay | 0.5 µM | remaining signal | 98.1% |

| Structure (SMILES) | test | conditions | quantity | result |
| --- | --- | --- | --- | --- |
| Cc1cc(C)c(-n2ccn3nc(-c4cccnc4)cc23)cc1NC(=O)c1cc(C#N)cc(S(F)(F)(F)(F)F)c1 | cell-free assay, competition with immobilised ligand | 0.1 µM | remaining binding | 100% |
| CN(C)C1CCN(CC#Cc2nn(C3CCCC3)c3nc(NCc4ccccc4)ncc23)C1 (stereo not shown) | enzyme activity, inhibitor, FRET | 0.1 µM | inhibition | 0% |
| CC/C(=N\NC(=O)NCc1cccc(O)c1)c1ccc(O)c(C)c1O | enzyme activity, inhibitor | 0.1 µM | inhibition | -0.4% |
| Cc1sc(C(=O)NC2COC2)cc1-n1cc(NC(=O)Nc2c(F)cccc2Cl)cn1 | enzyme activity, inhibitor | 10 µM | remaining activity | 103% |
| Cc1nccc(COC(=O)N2C[C@@H]3[C@@H](CNC(=O)c4ccc5[nH]nnc5c4)[C@@H]3C2)n1 | cell-free assay, competition with immobilised ligand | 1 µM | remaining binding | 87% |
| CNc1cccc2cc(C(=O)Nc3ccc(C(=O)O)cc3)c(=O)[nH]c12 | enzyme activity, inhibitor | 10 µM | inhibition | 7.7% |
| CCc1ccccc1C(=O)Nc1n[nH]c2c(C)c(F)c(C3C(C#N)=C(C)N(C)C(C)=C3C#N)cc12 | cell-free assay, competition with immobilised ligand | 1 µM | remaining binding | 100% |
| O=C(Nc1cnn(-c2csc(C(=O)NC3COC3)c2)c1)Nc1c(F)cccc1Cl | enzyme activity, inhibitor | 5 µM | remaining activity | 97.8% |
| Nc1cnc(N2CCc3cc(S(=O)(=O)Nc4c(F)cc(Cl)cc4F)cc(N4CCCC4=O)c32)nc1 | cell-free assay, competition with immobilised ligand | 1 µM | remaining binding | 100% |
| Cc1ccc(Nc2nccc(N(C)c3ccc4c(C)n(C)nc4c3)n2)cc1S(N)(=O)=O | enzyme activity, inhibitor | 0.5 µM | remaining activity | 98.4% |
| F[C@@H]1CCN(c2nccc(-c3cnn4ncccc34)n2)C1 | binding | 1 µM | remaining binding | 100% |
| CNC(=O)c1ccc(Nc2ncc(C(F)(F)F)c(NCc3nccnc3N(C)S(C)(=O)=O)n2)cc1 | cell-free assay, competition with immobilised ligand | 0.1 µM | remaining binding | 92% |
| Cc1cnc(NC2CCOCC2)nc1-n1cnc(C(=O)NC(CN)c2cc(F)cc(Cl)c2)c1 (stereo not shown) | enzyme activity, inhibitor, radiometric | 1 µM | remaining activity | 104% |
| CCC(=O)N[C@H]1CC[C@@H](C(=O)N(C)c2ccc(-c3nc4ccccc4o3)cc2)C1 | cell-free assay, competition with immobilised ligand | 1 µM | remaining binding | 87% |
| CN1CC(Oc2cnc(C#N)cc2-c2ccn3nc(NC(=O)C4CC4)cc3c2)C1 | enzyme activity, inhibitor | 1 µM | inhibition | 1% |
